Measurements as given in paper PMC3480690 (The Open Medicinal Chemistry Journal, 2012).

Test system: MCF-7 cells
Experiment: MTT assay, cytotoxicity on MCF-7 cells
Type: cell-based
Conditions: Homo sapiens, MCF7, 24 h, read-out: MTT assay IC50
Procedure, shortened: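 Human breast cancer MCF-7 cells grown in DMEM with 10% FBS, penicillin and streptomycin at 37°C, 5% CO2. 10000 cells per well were seeded, cultured overnight, then exposed to test compound (1-200 µM) for 24 h. MTT at 0.5 mg/ml final was added for 3 h at 37°C. Formazan was dissolved in DMSO and read at 545 nm (630 nm reference). IC50 was taken from concentration-growth inhibition curves.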

With Cc1ccc(-c2cc(C(F)(F)F)nn2-c2ccc(S(N)(=O)=O)cc2)cc1 [Celecoxib] the IC50 was 87.7 µM.
